Screening results deposited in PubChem BioAssay by several laboratories.
An excerpt weighted towards active compounds, which were near 2.9% of everything screened.
Arr AP2 block – inhibitors of human beta-arrestin and AP2 interaction; FITC-arrestin peptide / GST-AP2 beads, flow cytometry; AP2 beta2 appendage carries R879A mutation; inhibition, % at 10 µM; 340,000 tested, 0.31% active;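 active = inhibition above a set limit, near 3 SD of compounds lacking own fluorescence, cut at about 54% in these data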;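 note: plate controls were DMSO wells for no effect and 5 µM unlabelled arrestin peptide for full effect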
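System: GST-AP2 R879A glutathione beads; medium: PBS, Tween 20 0.05%, BSA 0.1%; reagent: fluorescein-tagged arrestin peptide at 50 nM final; schedule: pre-incubation 12 min, peptide binding 1 h, room temperature; detection: flow cytometry, FL1 (488/535 nm); read-out: inhibition as reduced fluorescein signal on beads, percent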
CaV13 FRET inh – Primary screen for inhibitors of IQ motif and Ca2+-dependent inactivation inhibitor domain binding in CACNA1D, Förster resonance energy transfer in living cells, …; AID 743397; inhibition, % at 12.3 µM; HEK cells, CFP/YFP FRET ICDI-IQ, plate reader, 10 min; percent FRET-ratio fall versus neutral wells; 340,000 tested, 0.098% active;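 active = mean replicate inhibition of at least 30% and at least 1% of replicates passing that level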;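 note: 0% = median of the neutral control wells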
ADAM10 inh – ADAM10 inhibition, QFRET primary screen | recombinant ADAM10, EDANS/DABCYL FRET peptide cleavage, 3 h | inhibition, % at 7 µM | 370,000 tested, 0.62% active | O14672 | AID 720582;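 active = inhibition above a per-campaign cutoff equal to the mean of compounds falling between control-based bounds plus 3 SD, cut at about 20% in these data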;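 note: 0% = DMSO wells while the 100% control is not disclosed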
Target sequence (O14672 214-748 limits assumed): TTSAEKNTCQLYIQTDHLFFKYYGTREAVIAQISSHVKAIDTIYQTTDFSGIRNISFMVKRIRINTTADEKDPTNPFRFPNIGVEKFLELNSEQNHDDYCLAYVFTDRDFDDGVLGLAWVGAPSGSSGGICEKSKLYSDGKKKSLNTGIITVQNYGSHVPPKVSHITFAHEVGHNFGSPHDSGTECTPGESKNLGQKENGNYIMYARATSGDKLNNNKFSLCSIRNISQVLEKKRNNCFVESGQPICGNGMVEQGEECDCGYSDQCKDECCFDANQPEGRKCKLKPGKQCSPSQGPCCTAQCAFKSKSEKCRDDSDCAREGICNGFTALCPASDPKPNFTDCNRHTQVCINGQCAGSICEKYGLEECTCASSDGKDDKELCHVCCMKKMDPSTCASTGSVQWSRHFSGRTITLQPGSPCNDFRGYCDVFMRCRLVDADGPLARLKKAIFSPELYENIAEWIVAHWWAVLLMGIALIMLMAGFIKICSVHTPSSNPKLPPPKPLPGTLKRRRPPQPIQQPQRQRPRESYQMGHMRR
FAS-TE inh – FAS thioesterase (human) inhibition | P49327 | recombinant FAS-TE, OMFH fluorogenic substrate, fluorescence endpoint | inhibition, % at 15 µM | 360,000 tested, 0.67% active | AID 602261;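 active = compounds whose normalised, plate-corrected inhibition of enzyme fluorescence in the single-dose primary screen is 50% or more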;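 note: 0% = DMSO with enzyme and 100% = substrate without enzyme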
ADAM17 inh – inhibits human ADAM17 | 370,000 tested, 0.83% active | inhibition, % at 6.95 µM | AID 720648 | recombinant ADAM17, EDANS/DABCYL FRET peptide cleavage | P78536;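 active = inhibition above the mean of compounds lying between control limits plus 3 SD, set per campaign, cut at about 8.5% in these data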;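 note: 0% = DMSO-only wells as the low control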
CendR NRP1 mod – alters CendR peptide binding to human NRP-1; O14786; FAM-RPARPAR peptide binding to NRP-1, fluorescence polarization; inhibition, % at 25 µM; 360,000 tested, 0.85% active;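 active = inhibition or corrected inhibition above about 18%, plus a signal ratio from 0.5 to 1.5, limit read from the data, passing the limit was not always enough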
The depositor's hits bear a star; . = not tested or not shown.

SMILES	Arr AP2 block	CaV13 FRET inh	ADAM10 inh	FAS-TE inh	ADAM17 inh	CendR NRP1 mod
COc1ccc(NC(=O)CN(C)C(=O)c2ccc(COc3ccccc3)cc2)cc1	-5	-5	-10	5	-4	3
COc1cc2c(c(OC)c1OC)-c1c(cc(OC)c(OC)c1OC)C[C@](C)(O)[C@@H](C)C2	-5	-4	-2	-13	-4	39*
CC1CCc2cc(F)ccc2N1C(=O)CCC(=O)O (stereo not given)	-8	-5	-2	-6	2	25*
COc1ccc(S(=O)(=O)Nc2ccc3c(c2)OCO3)cc1C(=O)O	28	-5	-2	-6	2	16
CCO[C@@H]1c2c(ccc3ccc(=O)oc23)OC(C)(C)[C@@H]1O	0	-10	-424	-11	-121	32*
Cn1c(=O)c2[nH]c(NCCCN3CCOCC3)nc2n(C)c1=O	-10	-2	-8	-8	-7	22*
C[C@@]12CCC=C[C@H]1[C@H](c1ccc(/C=C/c3ccccc3)cc1F)N(Cc1ccccc1)C2=O	0	-10	-11	27	-3	21*
CCOC(=O)C1=CCN(S(=O)(=O)c2ccccc2Br)C1c1ccc(C)cc1 (stereo not given)	.	-6	5	20	3	19
COc1cc2c(cc1NC(=O)CSc1nnc(-c3cccc(Cl)c3)n1Cc1ccco1)oc1ccccc12	.	.	-8	.	-1	.
Cc1cc(C)cc(OCCNC(=O)C(C)N2C(=O)c3ccccc3C2=O)c1 (stereo not given)	-9	0	-7	-2	0	22*
COc1ccc(-n2c(C)cc(C(=O)Cn3nc(C(=O)O)c4ccccc4c3=O)c2C)cc1	5	-18	7	19	7	30*
CCOC(=O)c1c(-c2cccc([N+](=O)[O-])c2)csc1NC(=O)CCCOc1ccccc1OC	0	.	4	26	-3	33*
CC(C)(C)OC(=O)N1CCC(c2ccc[nH]2)(c2c[nH]c3ccccc23)CC1	.	.	2	.	0	.
Cc1nc(CCNC(=O)Cc2ccc(Cl)cc2)cs1	17	39*	-11	-6	2	-2
COc1ccc(C(=O)NCCn2cc(SCC(=O)Nc3nnc(C)s3)c3ccccc32)cc1	0	-7	.	4	.	24*
CCOC(=O)c1csc(COc2ccc(OC)cc2)n1	-10	-5	5	-2	-3	30*
O=C(O)CCn1c(SCc2ccccc2)nc2ccccc21	5	.	-6	-5	-5	-8
Cc1cccc(NC(=O)NN(C(=O)c2ccccc2Cl)C(C)(C)C)c1	.	.	0	.	1	.
CCCCOC(=O)c1ccc(NS(=O)(=O)c2cc(-c3nnnn3CC)ccc2OC)cc1	3	.	2	23	-2	23*
Cc1ccc(-n2c(SCC(=O)Nc3ccc(OCc4ccccc4)cc3)nnc2-c2ccco2)cc1	.	.	-3	.	0	.
CCOC(=O)[C@@H]1[C@H]2COc3ccccc3[C@@H]2N2C(=O)N(c3cccc(Cl)c3)C(=O)[C@]12C	14	-7	18	34	5	28*
COc1ccc(S(=O)(=O)N2CCOCC2)cc1NC(=O)COC(=O)C1COc2ccccc2O1 (stereo not given)	-8	-3	4	-6	-4	28*
CCCCn1c(NCc2ccccc2O)nc2ccccc21	-4	-6	4	9	1	14
C/C(N)=C(/C#N)C(=O)CSc1nnc(Nc2cccc(C)c2C)s1	-5	-7	-9	-6	1	-1
C=CC[n+]1c(-c2ccc(Cl)cc2Cl)csc1Nc1ccc(NC(C)=O)cc1	35	-4	27*	16	8	3
SMILES	Arr AP2 block	CaV13 FRET inh	ADAM10 inh	FAS-TE inh	ADAM17 inh	CendR NRP1 mod
Cn1nc(C(=O)NCC(c2cccs2)N2CCOCC2)c2ccccc2c1=O (stereo not given)	-8	-15	-5	-4	-4	27*
OC1(Cc2ccccc2)CCN(c2ncnc3sccc23)CC1	.	.	4	.	1	.
COC(=O)C[C@H]1c2cc(C(F)(F)F)ccc2S(=O)(=O)N1Cc1ccccc1	1	-5	1	12	-3	25*
COc1cccc(CNC(=O)C2CCCN(c3ncccn3)C2)c1OC (stereo not given)	.	.	-28	.	-8	.
CCOC(=O)c1ccc(N2C(=O)CC(Sc3nnc(C)s3)C2=O)cc1 (stereo not given)	3	.	1	-1	-1	35*
CCOC(=O)c1c2c(n(-c3ccc(OC)cc3)c1C)C(=O)C(=O)c1ccccc1-2	-1	.	.	46	.	34*
CCN1C[C@@H]2[C@@H]3C(=O)N(Cc4ccccc4)C(=O)[C@@H]3[C@](CC)(C1=O)N2C(=O)c1ccc(C(C)(C)C)cc1	15	-8	1	-4	-5	26*
COc1ccc(C(=O)Nc2ncc3c(n2)CC(c2ccco2)CC3=O)cc1 (stereo not given)	-2	-5	-13	-3	-3	36*
O=C(Nc1ccccc1Cl)c1cc(C2CCCN(C(=O)c3cccc(O)c3)C2)on1 (stereo not given)	.	-6	-4	-4	0	12
COc1cccc(-c2cnc3c(NC(C)=O)cc(-c4ccc(C(=O)N5CCOCC5)cc4)cn23)c1	.	-9	-29	19	-10	-28
COC(C[C@H]1O[C@H]1[C@@H](O)[C@H](C)OCc1ccccc1)OC	.	-6	-3	-12	-3	1
Cn1cccc1C(=O)N1CCN(S(=O)(=O)c2ccc(Br)s2)CC1	.	.	-3	.	0	.
O=C(CSc1nnnn1-c1ccccc1)c1ccco1	-5	-6	2	-4	0	13
O=CNc1cc(-c2ccc(C(=O)NC3CC3)cc2)cn2c(-c3ccc(F)cc3)cnc12	.	-7	-51	26	-15	-44
NC(=O)C1CCN(c2nc(-c3cccs3)cs2)CC1	-10	.	.	7	.	8
